Data as given in ChEMBL document CHEMBL5058577, “EUbOPEN Chemogenomics Library 2 (Multiplex)” (2022).

System: HEK-293T
Experiment: Multiplex assay against HEK293T
Assay type: toxicity, cell-based
Settings: human
Outline: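 Values for tubulin, mitochondrial-mass and membrane-permeability phenotypes are per cents of cells with healthy nuclei. These cells were identified by CellPathfinder machine-learning gating of live cells that had been stained at seeding with Hoechst33342, BioTracker Green Microtubule Cytoskeleton Dye, MitoTracker Red and Annexin V Alexa Fluor 680 and imaged on a CQ1 microscope at 37°C and 5% CO2 after compound addition. The gating first set Hoechst high-intensity objects apart from normal cells, then split normal cells into healthy, pyknosed or fragmented nuclei, and pyknosed cells into mitotic or apoptotic.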

[1] = 12 h, 1 µM, compound concentration 1 uM, replicate 1
[2] = 12 h, 1 µM, compound concentration 1 uM, replicate 2
[3] = 12 h, 10 µM, compound concentration 10 uM, replicate 1
[4] = 12 h, 10 µM, compound concentration 10 uM, replicate 2
[5] = 24 h, 1 µM, compound concentration 1 uM, replicate 1
[6] = 24 h, 1 µM, compound concentration 1 uM, replicate 2
[7] = 24 h, 10 µM, compound concentration 10 uM, replicate 1
[8] = 24 h, 10 µM, compound concentration 10 uM, replicate 2
[9] = 48 h, 1 µM, compound concentration 1 uM, replicate 1
[10] = 48 h, 1 µM, compound concentration 1 uM, replicate 2
[11] = 48 h, 10 µM, compound concentration 10 uM, replicate 1
[12] = 48 h, 10 µM, compound concentration 10 uM, replicate 2

Compound: O=C(O)CCC/C=C\CC1C(O)CC(O)C1/C=C/C(O)COc1cccc(Cl)c1 (stereo not drawn) [CLOPROSTENOL]
- Population Apoptotic (%) [1]: 31%
- Population Fragmented Nuclei (%) [1]: 7%
- Population Healthy Nuclei (%) [1]: 81%
- Population Hoechst High Intensity Objects (%) [1]: 9%
- Population Membrane Permeable-Phenotype (%) [1]: 0%
- Population Mitochondria Different-Phenotype (%) [1]: 44%
- Population Mitotic Cells (%) [1]: 68%
- Population Normal (%) [1]: 90%
- Population Pyknosed Nuclei (%) [1]: 10%
- Population Tubulin-Different-Phenotype (%) [1]: 35%
- Total Cell Count [1]: 458
- Population Apoptotic (%) [2]: 40%
- Population Fragmented Nuclei (%) [2]: 6%
- Population Healthy Nuclei (%) [2]: 80%
- Population Hoechst High Intensity Objects (%) [2]: 7%
- Population Mitochondria Different-Phenotype (%) [2]: 56%
- Population Mitotic Cells (%) [2]: 59%
- Population Normal (%) [2]: 92%
- Population Pyknosed Nuclei (%) [2]: 13%
- Population Tubulin-Different-Phenotype (%) [2]: 23%
- Total Cell Count [2]: 341
- Population Apoptotic (%) [3]: 45%
- Population Fragmented Nuclei (%) [3]: 7%
- Population Healthy Nuclei (%) [3]: 77%
- Population Hoechst High Intensity Objects (%) [3]: 6%
- Population Membrane Permeable-Phenotype (%) [3]: 0%
- Population Mitochondria Different-Phenotype (%) [3]: 63%
- Population Mitotic Cells (%) [3]: 54%
- Population Normal (%) [3]: 93%
- Population Pyknosed Nuclei (%) [3]: 14%
- Population Tubulin-Different-Phenotype (%) [3]: 41%
- Total Cell Count [3]: 395
- Population Apoptotic (%) [4]: 51%
- Population Fragmented Nuclei (%) [4]: 8%
- Population Hoechst High Intensity Objects (%) [4]: 13%
- Population Mitochondria Different-Phenotype (%) [4]: 68%
- Population Mitotic Cells (%) [4]: 48%
- Population Normal (%) [4]: 86%
- Population Tubulin-Different-Phenotype (%) [4]: 37%
- Total Cell Count [4]: 357
- Population Apoptotic (%) [5]: 22%
- Population Fragmented Nuclei (%) [5]: 11%
- Population Healthy Nuclei (%) [5]: 76%
- Population Hoechst High Intensity Objects (%) [5]: 7%
- Population Membrane Permeable-Phenotype (%) [5]: 1%
- Population Mitochondria Different-Phenotype (%) [5]: 25%
- Population Mitotic Cells (%) [5]: 77%
- Population Normal (%) [5]: 92%
- Population Pyknosed Nuclei (%) [5]: 11%
- Population Tubulin-Different-Phenotype (%) [5]: 28%
- Total Cell Count [5]: 612
- Population Apoptotic (%) [6]: 34%
- Population Fragmented Nuclei (%) [6]: 7%
- Population Healthy Nuclei (%) [6]: 83%
- Population Hoechst High Intensity Objects (%) [6]: 5%
- Population Membrane Permeable-Phenotype (%) [6]: 0%
- Population Mitochondria Different-Phenotype (%) [6]: 37%
- Population Mitotic Cells (%) [6]: 65%
- Population Normal (%) [6]: 94%
- Population Pyknosed Nuclei (%) [6]: 9%
- Population Tubulin-Different-Phenotype (%) [6]: 16%
- Total Cell Count [6]: 477
- Population Apoptotic (%) [7]: 46%
- Population Fragmented Nuclei (%) [7]: 10%
- Population Healthy Nuclei (%) [7]: 78%
- Population Hoechst High Intensity Objects (%) [7]: 7%
- Population Membrane Permeable-Phenotype (%) [7]: 0%
- Population Mitochondria Different-Phenotype (%) [7]: 46%
- Population Mitotic Cells (%) [7]: 54%
- Population Normal (%) [7]: 92%
- Population Pyknosed Nuclei (%) [7]: 10%
- Population Tubulin-Different-Phenotype (%) [7]: 35%
- Total Cell Count [7]: 490
- Population Fragmented Nuclei (%) [8]: 12%
- Population Hoechst High Intensity Objects (%) [8]: 11%
- Population Mitochondria Different-Phenotype (%) [8]: 55%
- Population Mitotic Cells (%) [8]: 53%
- Population Normal (%) [8]: 88%
- Population Pyknosed Nuclei (%) [8]: 9%
- Population Tubulin-Different-Phenotype (%) [8]: 31%
- Total Cell Count [8]: 483
- Population Apoptotic (%) [9]: 20%
- Population Fragmented Nuclei (%) [9]: 15%
- Population Healthy Nuclei (%) [9]: 77%
- Population Hoechst High Intensity Objects (%) [9]: 4%
- Population Membrane Permeable-Phenotype (%) [9]: 1%
- Population Mitochondria Different-Phenotype (%) [9]: 15%
- Population Mitotic Cells (%) [9]: 79%
- Population Normal (%) [9]: 95%
- Population Pyknosed Nuclei (%) [9]: 6%
- Population Tubulin-Different-Phenotype (%) [9]: 15%
- Total Cell Count [9]: 956
- Population Apoptotic (%) [10]: 28%
- Population Fragmented Nuclei (%) [10]: 13%
- Population Healthy Nuclei (%) [10]: 81%
- Population Hoechst High Intensity Objects (%) [10]: 5%
- Population Mitochondria Different-Phenotype (%) [10]: 20%
- Population Mitotic Cells (%) [10]: 71%
- Population Normal (%) [10]: 94%
- Population Pyknosed Nuclei (%) [10]: 5%
- Population Tubulin-Different-Phenotype (%) [10]: 11%
- Total Cell Count [10]: 703
- Population Apoptotic (%) [11]: 33%
- Population Fragmented Nuclei (%) [11]: 16%
- Population Healthy Nuclei (%) [11]: 76%
- Population Hoechst High Intensity Objects (%) [11]: 7%
- Population Membrane Permeable-Phenotype (%) [11]: 0%
- Population Mitochondria Different-Phenotype (%) [11]: 32%
- Population Mitotic Cells (%) [11]: 66%
- Population Normal (%) [11]: 92%
- Population Pyknosed Nuclei (%) [11]: 6%
- Population Tubulin-Different-Phenotype (%) [11]: 18%
- Total Cell Count [11]: 659
- Population Apoptotic (%) [12]: 25%
- Population Fragmented Nuclei (%) [12]: 18%
- Population Healthy Nuclei (%) [12]: 75%
- Population Hoechst High Intensity Objects (%) [12]: 6%
- Population Membrane Permeable-Phenotype (%) [12]: 1%
- Population Mitochondria Different-Phenotype (%) [12]: 25%
- Population Mitotic Cells (%) [12]: 74%
- Population Normal (%) [12]: 93%
- Population Pyknosed Nuclei (%) [12]: 5%
- Total Cell Count [12]: 731
